KCNK9 block: blocks the human KCNK9 two-pore domain potassium channel | Q9NPC2 | B-score at 10 µM | 310,000 compounds, 1.2% hits | HEK293 KCNK9, FluxOR thallium flux fluorescence; stronger effect = lower value;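 active means ratio B-score over 3 SD below the library mean, with starting fluorescence within 5 SD of its mean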;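 further: negative B-score means less thallium flux so channel inhibition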
KCNK3 inh: human KCNK3 channel inhibition, primary screen; O14649; CHO-KCNK3 thallium flux, FluxOR fluorescence; stronger effect = lower value; B-score at 10 µM; 340,000 compounds, 0.84% hits;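 active means B-score under library mean minus 4 SD, starting fluorescence ratio at most library mean plus 5 SD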;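 further: more negative B-score means stronger inhibition of thallium flux through KCNK3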
hERG rescue: shields human hERG channel from block by proarrhythmic agents. Q12809. CHO-hERG, FluxOR thallium flux, dofetilide IC70 present. activation (rescue from dofetilide block), less the hit threshold, % at 10 µM. 310,000 compounds, 0.51% hits. AID 1511;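 active means activation above the mean of controls blocked by dofetilide plus 5 SD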;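 further: thallium influx through hERG after potassium depolarization seen as dye fluorescence rise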
KCNQ1 inh: inhibitors of human KCNQ1 potassium channel | P51787 | CHO-K1 KCNQ1, FluxOR thallium flux fluorescence; stronger effect = higher value | B-score at 10 µM | 310,000 compounds, 1.3% hits | AID 2642;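 active means compounds whose thallium flux B-score, printed positive for inhibition, exceeds three library SD while starting fluorescence stays within three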;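 further: channel opened by potassium depolarization with thallium stimulus after 20 min compound exposure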
Target sequence (P51787 whole entry, looked up): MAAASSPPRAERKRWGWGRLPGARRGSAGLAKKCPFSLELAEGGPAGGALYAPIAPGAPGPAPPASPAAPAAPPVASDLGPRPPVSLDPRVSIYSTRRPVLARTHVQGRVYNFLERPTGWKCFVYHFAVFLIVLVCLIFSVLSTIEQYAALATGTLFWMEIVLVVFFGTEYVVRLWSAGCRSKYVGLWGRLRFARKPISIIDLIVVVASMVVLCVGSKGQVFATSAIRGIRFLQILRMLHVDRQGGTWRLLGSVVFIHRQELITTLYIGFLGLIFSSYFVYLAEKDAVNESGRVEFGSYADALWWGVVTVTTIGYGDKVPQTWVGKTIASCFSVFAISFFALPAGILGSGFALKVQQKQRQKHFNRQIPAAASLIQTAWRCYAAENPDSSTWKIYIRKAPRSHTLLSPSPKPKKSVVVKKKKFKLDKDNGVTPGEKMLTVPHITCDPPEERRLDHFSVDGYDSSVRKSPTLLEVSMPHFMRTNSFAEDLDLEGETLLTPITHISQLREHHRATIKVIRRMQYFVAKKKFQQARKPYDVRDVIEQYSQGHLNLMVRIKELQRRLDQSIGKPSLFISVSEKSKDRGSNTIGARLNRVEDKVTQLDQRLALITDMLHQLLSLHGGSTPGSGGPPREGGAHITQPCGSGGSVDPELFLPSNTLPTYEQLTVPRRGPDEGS
KCNQ1 pot: potentiators or activators of human KCNQ1 potassium channel; P51787; CHO-K1 KCNQ1, thallium flux FluxOR fluorescence; stronger effect = higher value; B-score at 10 µM; 310,000 compounds, 0.35% hits; AID 2648;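 active means fluorescence ratio B-score, a plate-corrected score, at least three library SD, with initial intensity B-score within 5 SD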
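Assay system: CHO-K1 cells stably expressing KCNQ1. Medium: assay buffer for compound exposure, DMSO matched across wells. Timing: 37 °C overnight plating, 90-min dark dye load, 20-min compound pretreatment. Signal: kinetic FluxOR fluorescence, 10 s baseline plus 110 s post-stimulus.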
PHOSPHO1 block: PHOSPHO1 (human) inhibition. Q8TCT1. recombinant PHOSPHO1, absorbance phosphatase assay. inhibition, % at 13.3 µM. 290,000 compounds, 1.1% hits; in the data active means inhibition above about 60%
KCNK3 confirm: confirmation of human KCNK3 two-pore domain potassium channel inhibitors. shares compounds with KCNK3 inh. CHO-KCNK3 thallium flux, FluxOR fluorescence; 0% buffer, 100% carvedilol maximal block. 2,400 compounds, 99% hits. ratio percent of control, % at 10 µM. AID 651638;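 active means ratio percent of control, averaged over triplicates, above buffer control mean plus 5 SD, cut at about 64% in these data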;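 further: ratio is the fluorescence rise from min to max over baseline after thallium stimulus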
KCNK3 uninduced: activity in cells without induced KCNK3 expression; shares compounds with KCNK3 inh; non-induced KCNK3 parental cells, FluxOR thallium flux; stronger effect = lower value; thallium flux ratio (lower = more inhibition) at 10 µM; 2,400 compounds, 40% hits;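 active means thallium flux ratio, averaged over three wells, more than 5 SD below the buffer control mean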;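 further: host cells are CHO cells without KCNK3 induction; ratio is peak minus trough fluorescence over baseline then normalized to buffer controls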
An asterisk follows results filed as active; i = inactive; . = not tested or not shown. A selection: hits, their analogues and other compounds. The true share with any hit is near 4%.

SMILES | KCNK9 block | KCNK3 inh | hERG rescue | KCNQ1 inh | KCNQ1 pot | PHOSPHO1 block | KCNK3 confirm | KCNK3 uninduced
COC(=O)C1CCN(C(=O)COC(=O)c2cc(-c3ccccc3)nc3ccc(OC)cc23)CC1 | . | -12* | . | . | . | . | 105* | i
CCCC(OC(=O)CC1Sc2ccccc2NC1=O)C(=O)NCc1ccco1 (configuration not stated) | i | i | -10 | i | i | -19 | . | .
CC1(C)Cc2cccc(C(=O)NCc3ccco3)c2O1 | i | -11* | -8 | i | i | 29 | 105* | i
CC1CCN(S(=O)(=O)c2ccc3ncn(CC(=O)N(C)Cc4ccccc4)c(=O)c3c2)CC1 | i | -13* | -2 | i | i | 16 | 72* | i
COC(=O)C(C)Sc1nc2ccsc2c(=O)n1Cc1ccccc1 (configuration not stated) | i | -9.4* | -14 | i | i | 27 | 94* | i
O=S(=O)(Nc1ccc2c(c1)OCO2)c1cccc(Br)c1 | . | i | . | . | . | . | . | .
Cc1sc(NC(=O)c2ccco2)nc1-c1ccc2c(c1)CC(C)N2C(=O)C1CC1 (configuration not stated) | i | -9.4* | -20 | 6* | i | 47 | 101* | i
CCC(C(=O)NC1CCCCC1)n1nc(C)c2c(C)n(-c3ccccc3)nc2c1=O (configuration not stated) | i | i | -9 | i | i | 45 | . | .
c1ccc(-c2csc3ncnc(NCc4ccccn4)c23)cc1 | i | i | -24 | i | i | 6 | . | .
CCCC(=O)c1c[nH]c(C(=O)NCCc2ccccn2)c1 | i | -11* | -6 | i | i | 7 | 70* | i
Cc1cc(N/N=C/c2ccc3c(c2)OCO3)nc2ccccc12 | i | -11* | -9 | i | i | 43 | 113* | i
COc1ccccc1NS(=O)(=O)c1cccc(C(=O)NCC2(N(C)C)CCCCC2)c1 | i | i | -11 | i | i | . | . | .
COC(=O)C1=C(C)C(c2cccs2)NC(=O)N1C (configuration not stated) | i | i | -8 | i | i | 18 | . | .
COc1ccccc1/C=N/NC(=O)c1cc2c(ccc3ccccc32)o1 | i | -12* | -26 | i | i | -21 | 85* | i
O=C(CO/N=C/c1cccc([N+](=O)[O-])c1)Nc1ccc2ccccc2c1 | i | -9.2* | 3 | i | i | 5 | 98* | i
O=C(Nc1ccc2c(c1)N(S(=O)(=O)c1cccs1)CCC2)c1c(F)cccc1F | i | -8.7* | -14 | i | i | . | 101* | i
Cc1ccc2cc(CN(Cc3ccccc3)Cc3nnnn3C3CCCC3)c(=O)[nH]c2c1 | i | -10* | -6 | i | i | -11 | 103* | 0.15*
COc1ccccc1N1CCN(C(=O)Nc2cccc(Cl)c2)CC1 | i | i | -12 | i | i | 13 | . | .
COC(=O)CSc1nc(COc2ccccc2)nc2ccccc12 | i | i | -2 | i | i | . | . | .
CCOc1ccc(CN(C)c2nc(-c3cccnc3)nc3ccccc23)cc1OC | i | -16* | -7 | i | i | 27 | 104* | i
COc1ccc(Cl)cc1NC(=O)N1CCN(c2ccccc2OC)CC1 | i | -11* | -13 | i | i | 3 | 82* | i
Cc1ccc(S(=O)(=O)N2CCOCC2)cc1NC(=O)COC(=O)CNC(=O)c1ccc(Cl)cc1Cl | i | -10* | -3 | i | i | -7 | 87* | i
CCC(C)c1ccc(OCC(=O)Nc2ccc3[nH]c(=O)[nH]c3c2)cc1 (configuration not stated) | i | i | -7 | i | i | 5 | . | .
Cc1cccc(NC(=S)N(CCN2CCOCC2)Cc2cc3cc4c(cc3[nH]c2=O)OCCO4)c1 | i | -12* | -15 | i | i | 24 | 91* | i
COc1ccc(OC)c(-c2csc(NC(=O)c3ccc4c(c3)OCO4)n2)c1 | i | -9.3* | -7 | i | i | -13 | 92* | i
SMILES | KCNK9 block | KCNK3 inh | hERG rescue | KCNQ1 inh | KCNQ1 pot | PHOSPHO1 block | KCNK3 confirm | KCNK3 uninduced
CCC(C)(C)NC(=O)c1sccc1Oc1ccc(F)cc1[N+](=O)[O-] | i | i | -9 | i | i | 36 | . | .
COc1ccc(CNC(=O)CN(Cc2ccc(OC)cc2)C(=O)c2csnn2)cc1 | i | i | -6 | i | i | 26 | . | .
COc1ccc(C(=O)NNC(=O)C2(C)CC2(Br)Br)cc1 (configuration not stated) | i | i | -6 | i | i | 51 | . | .
O=C(Nc1ccc(Cl)cc1)NC1(C(=O)NCCCN2CCOCC2)CCCCC1 | i | i | -8 | i | i | -4 | . | .
CCOc1cc(/C=C2\C(=O)N(Cc3ccco3)C(C)=C2C(=O)OC)ccc1O | i | -9.5* | -27 | i | i | 39 | 71* | i
Cc1ccc(NC(=O)c2cccc3c2-c2ccccc2C3=O)cc1C | i | -9.3* | -11 | i | i | 3 | 108* | i
COc1ccccc1NC(=O)CCSc1ccc(C)cc1 | i | i | -17 | i | i | 37 | . | .
O=S(=O)(CCOc1ccccc1)N1CCOCC1 | i | i | -7 | i | i | 0 | . | .
COc1ccccc1Nc1nc(N)nc(CSCCO)n1 | i | i | -11 | i | i | 28 | . | .
Cc1cc(C)c(N2C(=O)CCCC2=O)c(Cl)c1 | i | i | -6 | i | i | 34 | . | .
COc1ccc(/C=N/NC(=O)c2cc(-c3ccccc3OC)nc3ccccc23)cc1COC(C)=O | i | -11* | -10 | i | i | 11 | 97* | i
COc1ccc(OC)c(C2NC(=O)N(C)C(C)=C2C(=O)OCc2ccccc2)c1 (configuration not stated) | i | -9.3* | -11 | i | i | 30 | 141* | 0.11*
Cc1cc(C(=O)NCC(C)(C)N2CCOCC2)c(C)o1 | i | i | -16 | i | i | . | . | .
COCCOC(=O)C1=C(C)N=C2SCCC(=O)N2C1c1cccc(Br)c1 (configuration not stated) | i | -9.3* | -14 | i | i | -6 | 112* | i

Compound activity deposited in PubChem BioAssay by several laboratories.
